From PubChem BioAssay
Rows were chosen to be rich in hits. Some 9.6% of all compounds tested hit in one or more screens of this group.
b-catenin transl = modulators of beta-catenin nuclear translocation, primary screen, imaging, HeLa cells, immunofluorescence, high-content; nuclear translocation activity, % at 5 µM; hit rate 0.3% among 190,000; AID 1665, 2009;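 active = nuclear translocation activity above 50% at 5 µM, with a well cell count of 50 or more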;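 also: per-cell ratio of nuclear to cytoplasmic median beta-catenin stain intensity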
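Assay system: human HeLa cells, native beta-catenin; doses: 5 µM primary, 0.02–20 µM confirmation; incubation: compound treatment 24 h, 37°C, 5% CO2; technique: fluorescence imaging of beta-catenin antibody stain plus DAPI; measure: % activation, nuclear-to-cytoplasmic median beta-catenin signal ratio per cell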
Ba/F3 V617F tox = reduced viability of JAK2V617F-dependent Ba/F3 cells, primary screen, JAK2V617F inhibitor project, cell-based, Ba/F3 EpoR-JAK2V617F, luminescence. ATP luminescence. inhibition, % at 5.6 µM. hit rate 1.1% among 220,000;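 active = inhibition above the campaign mean plus 3 SD over all tested compounds, cut at about 24% in these data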;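 also: cytokine-independent growth of Ba/F3 cells driven by EpoR plus mutant JAK2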
APP transl inh = inhibitors of APP translation via 5'UTR reporter, primary screen, APP 5'UTR luciferase, SH-SY5Y cells | hit rate 0.82% among 190,000 | SH-SY5Y APP 5'UTR-luciferase reporter, luminescence | inhibition, % at 2 µM;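 active = inhibition above a set limit, derived from the sample mean plus 3 SD, cut at about 45% in these data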
MT stabilizer = microtubule stabilizers in HeLa cells, primary screen, imaging, high-content imaging. AID 2205, 2009. % tubulin-high responders, % at 10 µM. HeLa tubulin immunostaining HCS, 24 h; share of cells brighter than vehicle mean+2SD. hit rate 0.83% among 200,000;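 active = plate Z-score above 3 for both tubulin-high and condensed-nucleus cell shares, with cell loss under 80%, at 10 µM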;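 also: anti alpha tubulin signal scored within the nucleus-defined area of each cell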
Lmaj promast = Leishmania major promastigote growth inhibition, primary screen; AID 1063, 2008; Leishmania major promastigotes, resazurin fluorescence viability; hit rate 9% among 200,000; inhibition, % at 10 µM; in the data active = inhibition above about 50%;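 also: promastigotes grown with compound for 44 hours at 28 °C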
BaF3 parental = parental Ba/F3 cell viability inhibition, counter-screen for JAK2V617F inhibitor project, murine pro-B, CellTiter-Glo luminescence. CellTiter-Glo ATP luminescence. inhibition, % at 5.6 µM. hit rate 1.1% among 220,000. AID 1486, 2009;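 active = inhibition above a per-campaign cutoff, the mean inhibition of all tested compounds plus 3 SD, cut at about 27% in these data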
A number is an active result; – = inactive; · = no result shown.

SMILES	b-catenin transl	Ba/F3 V617F tox	APP transl inh	MT stabilizer	Lmaj promast	BaF3 parental
CCOc1cc(CNc2ccc(O)cc2)cc(Br)c1OCc1ccccc1F	–	–	–	–	80	–
COCC1CCN(Cc2cn(Cc3ccccc3)nc2-c2cc3ccccc3o2)CC1	–	–	–	–	–	–
Cc1ccc2cc3cc(C(=O)NCc4ccc5c(c4)OCO5)oc3nc2c1	–	–	–	–	–	–
CC(C)C(NC(=O)c1ccc(C(C)(C)C)cc1)C(=O)NCC(c1ccccc1)N(C)C (centres undefined)	–	–	·	·	·	–
O=C(/C=C/c1ccccc1)c1ccc2c(c1)OCO2	–	–	·	·	·	–
N=C1SC(c2ccccc2)C(=O)N1c1ncc(Cc2ccccc2Cl)s1 (centres undefined)	–	–	–	–	–	–
C#CC[N+]1(CC#Cc2cccc3ccccc23)CCOCC1	–	81	–	–	–	50
CCc1cccc(C)c1NC(=S)NCc1ccc2[nH]c(C)cc2c1	–	–	–	–	93	–
COCCn1c(C(C)C)nc2ccccc21	–	–	·	·	·	–
CC1=CC(=O)N(c2ccn(C)n2)C1=O	–	–	·	·	·	–
CN1CCN(S(=O)(=O)c2ccc3[nH]c(=O)oc3c2)CC1	–	–	–	–	–	–
CCc1nc(N=Nc2c(O)[nH]c3ccccc23)c2c3c(sc2n1)CCC3	·	–	–	–	83	–
O=c1c(Cc2ccc(F)cc2)c(O)ccn1Cc1ccc(Cl)cc1Cl	–	–	–	–	–	–
CC(C)c1ccc(C(=O)CSc2n[nH]c(-c3ccncc3)n2)cc1	·	–	–	–	–	–
Cc1ccc(/C=C/C(=O)c2nc3ccccc3[nH]2)cc1	–	–	–	–	98	–
COc1ccc(S(=O)(=O)N2c3ccccc3OCC2C)cc1 (centres undefined)	110.6	72.0	95.6	17.7	–	73.2
O=C(c1cccc(Br)c1)N1CCN(C(=O)c2cccc(Br)c2)CC1	–	–	–	–	–	–
CC(=O)Nc1ccc(NC(=O)COC(=O)C2(c3ccc(Cl)cc3)CCCC2)cc1	–	–	–	–	74	–
CCc1ccc(N2C(=O)CN(Cc3cc(OC)c(OC)c(OC)c3)C2=S)cc1	–	–	–	–	–	–
CC(C)COc1ccc(C(=O)Nc2ccc([N+](=O)[O-])cc2)cc1	–	–	–	–	–	–
C/C(=N\Nc1ccc(C(=O)O)cc1)c1ccc(S(=O)(=O)NCc2ccco2)cc1	–	–	·	·	·	–
COc1ccc(Nc2nc(N3CCCCC3)nc(N3CCCCC3)n2)c(OC)c1	–	·	·	·	·	·
CCCn1c(/N=C/c2ccc3c(c2)OCO3)nc2ccccc21	·	–	–	–	–	–
O=C(CN1CCN(c2ccccn2)CC1)N1c2ccccc2Sc2ccc(C(F)(F)F)cc21	–	–	–	–	68	–
Cc1cccc(C(=O)Nc2nnc(-c3ccncc3)o2)c1	–	–	–	–	–	–
SMILES	b-catenin transl	Ba/F3 V617F tox	APP transl inh	MT stabilizer	Lmaj promast	BaF3 parental
COc1ccc(NC(=O)C2CCN(S(=O)(=O)c3cccnc3)CC2)cc1Cl	–	–	–	–	–	–
O=C(O)C1CCCCC1C(=O)NCc1ccccn1 (centres undefined)	–	–	–	–	–	–
CCN(CC)c1ccc(/C=N/Nc2ccc(C)cc2)c(O)c1	–	–	–	–	–	–
O=C(/C=C/c1ccccc1F)c1cccc([N+](=O)[O-])c1	·	–	–	–	–	–
Cc1cccc(Cn2c(=O)n(-c3ccc(CC(=O)NCc4ccco4)cc3)c(=O)c3sccc32)c1	–	–	–	29	63	–
COc1cccc(C(=O)/C=C/c2ccc(SC)cc2)c1	–	–	–	–	–	–
COc1ccc(-n2cc3c(-c4cccc(Br)c4)nnc(C)c3n2)cc1	–	–	–	–	59	–
O=C(NCc1cccs1)C1CCN(c2ccc(S(=O)(=O)N3CCOCC3)cc2Cl)CC1	106	73	93	27	–	78
O=[N+]([O-])c1ccc(-c2nc(NCc3ccccc3)c3ccccc3n2)cc1	–	–	–	–	–	–
O=C(Nc1cccnc1)c1ccccc1Oc1ccccc1	–	–	–	–	–	–
CCCN(C(=O)CCl)C1=CCCCC1	–	–	–	–	–	–
Cc1cc(C(=O)CSc2nc3ccccc3c(=O)[nH]2)c(C)n1CC1CCCO1 (centres undefined)	–	35	–	–	–	40
Cc1nn(Cc2ccc(Cl)cc2Cl)c(C)c1NC(=O)NC12CC3CC(CC(C3)C1)C2	–	–	–	–	100	–
CCN(CC)S(=O)(=O)c1cccc(NC(=O)c2ccc(SC)cc2OC)c1	–	–	–	–	62	–
CCOC(=O)N1CCN(S(=O)(=O)c2ccc([N+](=O)[O-])cc2)CC1	–	–	–	–	–	–
CC(=O)N=Cc1c(C)c(C#N)c(=O)n(C)c1O	–	–	–	–	–	–
CCOCCCNC(=O)c1c[nH]c2ccc(OCC)cc2c1=O	–	–	·	·	·	–
CCCCOc1ccc(C(=O)N/N=C/c2ccc(OCCN3CCCCC3)c(OC)c2)cc1	–	–	–	–	100	–
CN(Cc1ccccc1)c1nc(-c2cccc([N+](=O)[O-])c2)nc2ccccc12	–	–	–	–	91.8	–
CC(Sc1ccc2c(c1)OCCO2)C(=O)Nc1ccc2c(c1)OCO2 (centres undefined)	–	–	–	–	–	–
COC(=O)c1ccc(CNC(=O)c2ccc(COc3ccccc3)cc2)cc1	·	–	–	–	69	–
CCCC(C)NC(=S)Nc1cc(C)cc(C)c1 (centres undefined)	–	–	–	–	76	–
Cc1ccc(O)c(C(=O)CC(=O)c2cccc(F)c2)c1	–	–	–	–	60	–
COc1ccccc1NC(=S)N(Cc1cccnc1)Cc1ccco1	–	–	–	–	–	–
CC(C)c1ccccc1NC(=S)NC1CCCCC1	–	–	–	–	–	–
COc1ccc(S(=O)(=O)Nc2ccc(NC(C)=O)cc2)cc1Br	–	–	–	–	–	–
CCN(CC)CCCNC(=O)c1cc2c(-c3ccc(Cl)cc3)nn(C)c2s1	·	–	–	–	100	29
Cc1cc(-c2nnc3n2N=C(c2ccc(-c4ccccc4)cc2)CS3)n[nH]1	–	–	–	–	66	–
CCOC(=S)SCC(=O)Nc1nc(-c2ccccc2)cs1	–	–	–	–	–	–
